Experiment [1] deals with P2Y1R (D^121 ↦ E) (Meleagris gallopavo, UniProt P49652, D110E). Put plainly: Calcium mobilization. The format is cell-based, turkey. The following applies: read-out: EC50 (for Ca^2+ mobilization); 1321N1 cells; mean ± SEM (n = 3).
The target in experiment [2] is P2Y1R (F^119 ↦ R) (Meleagris gallopavo, UniProt P49652, F108R). Put plainly: Calcium mobilization. The format is cell-based, turkey. The following applies: read-out: EC50 (for Ca^2+ mobilization); 1321N1 cells; mean ± SEM (n = 3).
P2Y1R (F^119 ↦ R), sequence (P49652 whole entry F108R): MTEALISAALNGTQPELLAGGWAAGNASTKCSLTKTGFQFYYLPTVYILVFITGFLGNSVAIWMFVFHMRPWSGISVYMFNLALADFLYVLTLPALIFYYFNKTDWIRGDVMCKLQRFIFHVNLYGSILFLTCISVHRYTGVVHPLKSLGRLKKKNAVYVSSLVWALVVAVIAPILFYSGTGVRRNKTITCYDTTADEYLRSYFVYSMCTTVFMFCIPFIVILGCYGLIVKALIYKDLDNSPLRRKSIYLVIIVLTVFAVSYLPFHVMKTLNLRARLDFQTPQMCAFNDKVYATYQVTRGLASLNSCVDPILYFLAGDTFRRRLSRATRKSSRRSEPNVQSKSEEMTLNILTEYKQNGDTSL
For experiment [3], the target named is P2Y1R (wild-type) (Meleagris gallopavo, UniProt P49652). Put plainly: Calcium mobilization. Type of experiment: cell-based, turkey. The following applies: read-out: EC50 (for Ca^2+ mobilization); 1321N1 cells; mean ± SEM (n = 3).
P2Y1R (wild-type), sequence (P49652 whole entry): as the sequence (P49652 whole entry F108R) above, with R108F counted along it
Experiment [4] deals with P2Y1R (D^116 ↦ E) (Meleagris gallopavo, UniProt P49652, D105E). Put plainly: Calcium mobilization. The following applies: read-out: EC50 (for Ca^2+ mobilization); 1321N1 cells; mean ± SEM (n = 3). Type of experiment: cell-based, turkey.
P2Y1R (D^116 ↦ E), sequence (P49652 whole entry D105E): as the sequence (P49652 whole entry F108R) above, with D105E, R108F counted along it
For experiment [5], the target named is P2Y2R (D^97 ↦ E), RGE mutant (Homo sapiens, UniProt P41231, D97E). In words: Calcium mobilization. The format is cell-based. Particulars: 1321N1 cells.
P2Y2R (D^97 ↦ E), RGE mutant, sequence (P41231 whole entry D97E): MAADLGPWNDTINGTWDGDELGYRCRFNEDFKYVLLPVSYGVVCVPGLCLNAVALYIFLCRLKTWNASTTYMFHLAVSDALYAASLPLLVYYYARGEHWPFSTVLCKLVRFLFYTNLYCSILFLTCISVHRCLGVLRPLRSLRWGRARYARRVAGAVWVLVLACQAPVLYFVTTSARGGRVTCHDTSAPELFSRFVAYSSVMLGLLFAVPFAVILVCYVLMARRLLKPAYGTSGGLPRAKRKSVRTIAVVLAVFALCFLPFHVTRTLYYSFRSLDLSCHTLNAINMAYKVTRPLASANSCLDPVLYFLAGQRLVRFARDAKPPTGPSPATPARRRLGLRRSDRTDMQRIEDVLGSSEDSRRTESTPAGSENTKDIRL
Experiment [6] has as its system P2Y2R (wild-type). In words: Calcium mobilization. Type of experiment: cell-based, human.
In experiment [7] the test system is RGE mutant P2Y2R. Put plainly: FAK phosphorylation in 1321N1 transfectants. Type of experiment: cell-based, human. The following applies: 1 mM UTP after 30 min preincubation with 10 μM BAPTA-AM. The method, boiled down: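 Serum-starved (24 h, 37°C) 1321N1 cells stably expressing HA-tagged P2Y2R constructs were preincubated 30 min with buffer or 10 μM BAPTA-AM, then stimulated with 1 mM UTP. Cells were lysed in RIPA buffer and FAK was immunoprecipitated. Tyrosine phosphorylation was detected by anti-phosphotyrosine immunoblot after 7.5% SDS-PAGE, with chemiluminescence read-out. Three to six experiments.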

Experiment [8] has as its system wild-type P2Y2R. Put plainly: FAK phosphorylation in 1321N1 transfectants. Type of experiment: cell-based, human.
The subject of experiment [9] is RGE mutant P2Y2R. Put plainly: ERK1/2 phosphorylation in 1321N1 transfectants. Type of experiment: cell-based, human. Particulars: 100 μM UTP after 30 min preincubation with 10 μM BAPTA-AM. The method in brief:
(§1)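 1321N1 astrocytoma cells stably expressing HA-tagged P2Y2R (retroviral pLXSN, G418-selected) were grown to 80% confluence and serum-starved 24 h at 37°C. They were preincubated 30 min with buffer or 10 μM BAPTA-AM, then given 100 μM UTP. Lysates were run on 7.5% SDS-PAGE and immunoblotted for phospho-p42/p44 ERK1/2. Chemiluminescence was quantitated and normalised by reprobing for total ERK1/2.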

The test system of experiment [10] is wild-type P2Y2R. In words: ERK1/2 phosphorylation in 1321N1 transfectants. The format is cell-based, human. The method, boiled down:
as §1

Experiment [11] has as its system K562 cells. In words: Fluorescence-activated cell sorting of integrin surface expression. Type of experiment: cell-based, human. Particulars: overnight treatment with 100 nM PDBu.
The subject of experiment [12] is wild-type P2Y2R. Put plainly: IP assay. The format is cell-based, human. The following applies: overnight treatment with peptide; not shown. The method, boiled down:
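Wild-type P2Y2R 1321N1 transfectants were labelled 24 h with 2 μCi [3H]inositol (20 Ci/mmol) in serum-free, inositol-free DME. Cells were washed and held 30 min at 37°C in 30 mM LiCl buffer, then stimulated 10 min with UTP. Extraction used ice-cold 10% perchloric acid with neutralisation. Inositol phosphates were separated on Dowex columns and counted by liquid scintillation.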

The subject of experiment [13] is K562 erythroleukemia cells. In words: Ligand-coated bead-binding assay. The following applies: number of beads bound per 100 cells; 1 h at 37°C; mean ± SEM. The format is cell-based, human.
For experiment [14], the target named is αVβ5 integrin (human (endogenous in K562)) (UniProt P06756). Put plainly: ligand-coated bead binding to cells.
αVβ5 integrin (human (endogenous in K562)), sequence (P06756 31-1048, chain 1 of 2): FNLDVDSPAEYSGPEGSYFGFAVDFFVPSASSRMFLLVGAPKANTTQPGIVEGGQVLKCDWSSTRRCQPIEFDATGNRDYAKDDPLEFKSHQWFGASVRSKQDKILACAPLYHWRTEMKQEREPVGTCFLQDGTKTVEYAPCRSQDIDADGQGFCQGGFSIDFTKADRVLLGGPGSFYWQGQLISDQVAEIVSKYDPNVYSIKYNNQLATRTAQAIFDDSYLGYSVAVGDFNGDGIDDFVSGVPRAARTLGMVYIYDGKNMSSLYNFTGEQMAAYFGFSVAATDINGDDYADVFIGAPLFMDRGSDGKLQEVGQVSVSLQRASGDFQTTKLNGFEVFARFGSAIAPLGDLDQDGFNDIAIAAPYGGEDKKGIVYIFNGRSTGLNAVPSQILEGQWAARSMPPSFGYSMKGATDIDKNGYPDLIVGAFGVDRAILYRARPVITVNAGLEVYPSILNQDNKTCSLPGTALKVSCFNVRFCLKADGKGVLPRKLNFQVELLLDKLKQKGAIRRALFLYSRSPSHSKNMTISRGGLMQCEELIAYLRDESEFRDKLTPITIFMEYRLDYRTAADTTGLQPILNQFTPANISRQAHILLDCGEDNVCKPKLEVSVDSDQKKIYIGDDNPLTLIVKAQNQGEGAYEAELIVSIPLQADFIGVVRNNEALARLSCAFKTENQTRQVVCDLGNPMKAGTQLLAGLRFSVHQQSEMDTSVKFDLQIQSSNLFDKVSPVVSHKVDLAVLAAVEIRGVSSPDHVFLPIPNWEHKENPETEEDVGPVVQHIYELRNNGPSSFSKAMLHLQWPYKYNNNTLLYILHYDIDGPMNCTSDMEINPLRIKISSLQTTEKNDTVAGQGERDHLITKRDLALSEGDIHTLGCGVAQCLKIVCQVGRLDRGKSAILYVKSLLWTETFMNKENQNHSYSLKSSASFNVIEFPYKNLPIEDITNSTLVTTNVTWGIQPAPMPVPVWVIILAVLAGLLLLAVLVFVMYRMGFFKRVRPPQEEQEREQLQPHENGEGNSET
αVβ5 integrin (human (endogenous in K562)), sequence (P18084 24-799, chain 2 of 2, further chain): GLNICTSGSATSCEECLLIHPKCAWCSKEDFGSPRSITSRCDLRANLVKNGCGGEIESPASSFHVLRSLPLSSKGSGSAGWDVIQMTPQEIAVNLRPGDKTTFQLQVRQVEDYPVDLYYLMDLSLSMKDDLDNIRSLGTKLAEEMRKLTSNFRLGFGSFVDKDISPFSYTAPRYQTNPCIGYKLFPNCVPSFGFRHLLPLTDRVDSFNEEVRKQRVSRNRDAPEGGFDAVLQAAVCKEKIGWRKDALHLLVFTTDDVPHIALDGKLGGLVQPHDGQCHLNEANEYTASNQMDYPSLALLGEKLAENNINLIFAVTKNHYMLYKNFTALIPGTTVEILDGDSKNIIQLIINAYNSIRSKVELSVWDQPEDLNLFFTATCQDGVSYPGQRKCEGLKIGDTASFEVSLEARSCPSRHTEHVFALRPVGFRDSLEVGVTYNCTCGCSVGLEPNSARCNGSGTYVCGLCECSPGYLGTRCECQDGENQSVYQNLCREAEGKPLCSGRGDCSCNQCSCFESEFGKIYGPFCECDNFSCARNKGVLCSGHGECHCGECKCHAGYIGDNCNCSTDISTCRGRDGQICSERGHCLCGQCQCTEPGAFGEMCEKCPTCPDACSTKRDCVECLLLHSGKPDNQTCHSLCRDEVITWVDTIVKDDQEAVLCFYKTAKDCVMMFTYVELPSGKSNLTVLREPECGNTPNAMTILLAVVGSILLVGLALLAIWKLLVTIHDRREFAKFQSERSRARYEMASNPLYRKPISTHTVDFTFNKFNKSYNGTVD
Experiment [15] deals with αVβ3 integrin (human (endogenous in K562)) (UniProt P06756). Put plainly: ligand-coated bead binding to cells.
αVβ3 integrin (human (endogenous in K562)), sequence (P06756 31-1048, chain 1 of 2): as the sequence (P06756 31-1048, chain 1 of 2) above
αVβ3 integrin (human (endogenous in K562)), sequence (P05106 27-788, chain 2 of 2, further chain): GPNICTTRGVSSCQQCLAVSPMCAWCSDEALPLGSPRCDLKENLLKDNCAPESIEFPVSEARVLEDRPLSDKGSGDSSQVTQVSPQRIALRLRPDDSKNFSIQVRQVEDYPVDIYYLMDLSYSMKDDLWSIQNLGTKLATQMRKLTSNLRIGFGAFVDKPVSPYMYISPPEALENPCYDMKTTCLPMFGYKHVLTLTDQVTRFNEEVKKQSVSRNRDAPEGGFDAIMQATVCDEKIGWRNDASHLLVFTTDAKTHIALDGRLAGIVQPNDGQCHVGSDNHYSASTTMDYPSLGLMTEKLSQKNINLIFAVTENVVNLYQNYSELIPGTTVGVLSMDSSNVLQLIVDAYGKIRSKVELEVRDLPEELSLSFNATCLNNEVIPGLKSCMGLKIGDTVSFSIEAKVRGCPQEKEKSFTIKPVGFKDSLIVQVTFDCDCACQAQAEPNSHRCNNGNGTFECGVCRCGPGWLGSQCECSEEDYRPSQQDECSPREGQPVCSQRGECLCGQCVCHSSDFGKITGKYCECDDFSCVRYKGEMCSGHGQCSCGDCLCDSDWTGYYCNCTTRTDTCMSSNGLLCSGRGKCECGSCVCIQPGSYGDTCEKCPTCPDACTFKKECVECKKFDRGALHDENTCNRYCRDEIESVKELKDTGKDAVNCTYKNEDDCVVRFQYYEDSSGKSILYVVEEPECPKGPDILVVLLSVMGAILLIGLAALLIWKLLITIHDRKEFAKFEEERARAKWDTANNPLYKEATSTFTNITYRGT
The mark [16] stands for this setting: overnight (18 h) with 100 μM peptide, 1 μM UTP 5 min.
Where [17] appears, read: shorter incubation periods than overnight, not shown.
Where [18] appears, read: overnight (18 h) with 100 μM peptide, 10 nM UTP 5 min.

Experimental findings from PMC2190579 (The Journal of Cell Biology, 2001) are described below.

P2Y1R (D^121 ↦ E), sequence (P49652 whole entry D110E): as the sequence (P49652 whole entry F108R) above, with R108F, D110E counted along it

Consider `Nc1ncnc2c1ncn2[C@@H]1O[C@H](COP(=O)(O)OP(=O)(O)O)[C@@H](O)[C@H]1O` [ADP], for which the half-maximal effective concentration (EC50) in experiment [1] was 80 ± 10 nM; in [2] it was 2020 ± 270 nM; in experiment [3], 60 ± 10 nM; in [4], 60 ± 10 nM.

`Nc1ncnc2c1ncn2[C@@H]1O[C@H](COP(=O)(O)OP(=O)(O)OP(=O)(O)O)[C@@H](O)[C@H]1O` [ATP]: the EC50 in experiment [5] (read-out: EC50 (for Ca^2+ mobilization), mean ± SEM (n = 3)) came out at 785000 ± 125000 nM; in experiment [6] (read-out: EC50 (for Ca^2+ mobilization), 1321N1 cells, mean ± SEM (n = 3)) it was 850 ± 130 nM.

Turning to `O=C(O)CN(CC(=O)O)c1ccccc1OCCOc1ccccc1N(CC(=O)O)CC(=O)O` [BAPTA, 1,2-bis(2-aminophenoxy)ethane-N,N,N′,N′-tetraacetic acid], the “Effect on UTP-induced FAK phosphorylation” value in experiment [7] and in [8] (1 mM UTP after 30 min preincubation with 10 μM BAPTA-AM) was “inhibited” throughout. Further, the “Effect on UTP-induced ERK1/2 phosphorylation” value in [9] is on record as “not affected”; in experiment [10] (100 μM UTP after 30 min preincubation with 10 μM BAPTA-AM) it was “partially inhibited”.

With `CCCC(=O)O[C@@H]1[C@@H](C)[C@@]2(O)[C@@H](C=C(CO)C[C@]3(O)C(=O)C(C)=C[C@@H]23)[C@@H]2C(C)(C)[C@]12OC(=O)CCC` [PDBu, phorbol dibutyrate], in experiment [11], the “Fluorescence intensity or percentage of cells stained by antiintegrin antibodies (α5, αVβ5, β3)” value is “did not increase”.

As to RGDS, the “Effect on P2Y2R-mediated FAK phosphorylation” value in [8] (setting [16]) was “inhibited”; in [8] (setting [17]), “did not cause inhibition”. In addition, the “Effect on P2Y2R-mediated ERK1/2 phosphorylation” value in experiment [10] (setting [18]) is “inhibited”; in experiment [10] (setting [17]), “did not cause inhibition”. Also, in experiment [6] (overnight treatment with peptide, not shown), the “Effect on P2Y2R-mediated Ca^2+ mobilization” value is given as “not inhibited”. Further, the “Effect on P2Y2R-mediated IP formation” value in [12] is reported as “not inhibited”.

As for RGES, the “Effect on P2Y2R-mediated FAK phosphorylation” value in [8] (setting [16]) is reported as “no effect”. For the same molecule, the “Effect on P2Y2R-mediated ERK1/2 phosphorylation” value in [10] (setting [18]) was “no effect”.

For the molecule fibronectin, the “AI (adhesion index) of ligand-coated beads bound to K562 cells” value in experiment [13] came to 318 ± 14.

On to human vitronectin (ligand), for which the adhesion index (AI, beads bound per 100 K562 cells) (beads bound per 100 cells) in [14] and in experiment [15] was 300 each time.

As for pertussis toxin, the “Effect on Ca^2+ mobilization” value in experiment [5] (200 ng/ml PTX overnight, 100 μM UTP) is “insensitive”. In experiment [6] (200 ng/ml PTX overnight, 1 μM UTP, 1321N1 cells), the “Inhibition of Ca^2+ mobilization” value was 30%.

B1: vitronectin: human vitronectin purchased from Calbiochem, coated on latex beads (protein, UniProt P04004 20-478, looked up)
Vitronectin: DQESCKGRCTEGFNVDKKCQCDELCSYYQSCCTDYTAECKPQVTRGDVFTMPEDEYTVYDDGEEKNNATVHEQVGGPSLTSDLQAQSKGNPEQTPVLKPEEEAPAPEVGASKPEGIDSRPETLHPGRPQPPAEEELCSGKPFDAFTDLKNGSLFAFRGQYCYELDEKAVRPGYPKLIRDVWGIEGPIDAAFTRINCQGKTYLFKGSQYWRFEDGVLDPDYPRNISDGFDGIPDNVDAALALPAHSYSGRERVYFFKGKQYWEYQFQHQPSQEECEGSSLSAVFEHFAMMQRDSWEDIFELLFWGRTSAGTRQPQFISRDWHGVPGQVDAAMAGRIYISGMAPRPSLAKKQRFRHRNRKGYRSQRGHSRGRNQNSRRPSRATWLSLFSSEESNLGANNYDDYRMDWLVPATCEPIQSVFFFSGDKYYRVNLRTRRVDTVDPPYPRSIAQYWLGCPAPGHL
modifications: coated on latex beads
Turning to B1, the “AI (adhesion index) of ligand-coated beads bound to K562 cells” value in [13] came to 300 ± 28.
